# Results gathered from unrelated publications.
# Protocols differ between the studies behind these lines.
# Target: Cyclin-dependent kinase 2 (CDK2, Homo sapiens, UniProt P24941)
# Technique: competition with immobilised ligand
Compound,assay,setting,remaining binding [%]
O=C(c1ccc(Nc2ncc(Cl)c(-c3ccc(Cl)s3)n2)cc1)N1CCC(N2CCCC2)CC1,binding,1 µM,27
Nc1cnc(N2CCc3cc(S(=O)(=O)Nc4c(F)cc(Cl)cc4F)cc(N4CCCC4=O)c32)nc1,cell-free assay,1 µM,100
COc1cnc(Nc2cccc(S(N)(=O)=O)c2)nc1N1CCN(c2ccccc2)CC1,binding,1 µM,98
C[C@@H]1CN(c2ccc3ncc(-c4ccc5[nH]nc(C6CC6)c5c4)n3n2)C[C@H](C)O1,binding,50 nM,100
O=C(c1ccc(Nc2nccc(-c3cc4ccccc4s3)n2)cc1)N1CCC(N2CCCC2)CC1,binding,1 µM,84
COc1ccc2c(c1)O[C@H](c1ccc(OC)c(OC)c1)C[C@@H]2NC(=O)C1(c2ccc3c(c2)OC(F)(F)O3)CC1,cell-free assay,1 µM,100
N#Cc1ccccc1CSc1nnc2c(n1)[nH]c1ccccc12,binding,10 µM,82
O=C(NCCCN1CCOCC1)c1ccc(Nc2nccc(-c3cc4ccccc4s3)n2)cc1,binding,1 µM,66
O=C(Nc1c[nH]nc1C(=O)NC1CCNCC1)c1cc(F)cc(F)c1,binding,1 µM,98
FC(F)(F)Oc1cccc(-c2cnc3ccc(-c4ccncc4)nn23)c1,cell-free assay,5 µM,81
C[C@H]1CCN(c2nccc(-c3cnn4ncccc34)n2)C1,binding,1 µM,95
CO[C@H]1CC[C@H](CNc2ccc(S(=O)(=O)NC(=O)c3ccc(N4CCN(CC5=C(c6ccc(Cl)cc6)CC(C)(C)CC5)CC4)cc3Oc3cnc4[nH]ccc4c3)cc2[N+](=O)[O-])CC1,cell-free assay,1 µM,100
CC(C)(C)c1ccc(-c2nc(CBr)nn2-c2cccc(O)c2)cc1,cell-free assay,10 µM,90
COc1ccc2cc(OCC3(C(=O)O)CN(C(=O)c4ccc(F)cc4)C3)ccc2c1,cell-free assay,1 µM,91
c1cncc(-c2cccc(Nc3nccc(NC4CCCCC4)n3)c2)c1,binding,10 µM,81
CN(CCCC(F)(F)F)c1nccc(-c2cnn3ncccc23)n1,binding,1 µM,100
